Data set [1] can be described thus: Stability in PBS assessed as half life. In kind it is physicochemical. In a few lines:
(§1)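 Hydrolytic decomposition was followed by ¹H NMR on 30 mg samples in D₂O, with spectra recorded periodically. Media were 1 M glycine (pH 5.75), PBS (pH 7.4, phosphate with NaCl), or 50 mM phosphate at pH 4.0 or 10.0. Buffers were made in H₂O, lyophilized and redissolved in D₂O. Low-field signals were integrated to give a rate constant k and a half-life.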

Data set [2] is described as follows: Stability in 1 M glycine solution assessed as half life. The format is physicochemical. The essentials:
as §1

The nature of data set [3]: Cytotoxicity against HEL cells. The format is cell-based. To be noted: human.
The test system of data set [4] is Human betaherpesvirus 5. The experiment in a line: Antiviral activity against HCMV. The format is functional, organism-based.
Data set [5] relates to Human betaherpesvirus 6. The experiment in a line: Antiviral activity against HHV6. In kind it is functional, organism-based.
Data set [6] concerns Human alphaherpesvirus 3. The experiment in a line: Antiviral activity against VZV. In kind it is functional, organism-based.
Data set [7] deals with Human alphaherpesvirus 1. In words: Antiviral activity against HSV1. In kind it is functional, organism-based.
Data set [8] concerns Vaccinia virus. The experiment in a line: Antiviral activity against vaccinia virus. The note with it: Orthopoxvirus vaccinia. In kind it is functional, organism-based.
Data set [9] can be described thus: Stability in phosphate buffer at pH 10.0 assessed as half life. The format is physicochemical. The essentials: as §1
Data set [10] in a line: Stability in 1 M glycine solution at pH 5.8 assessed as half life. The format is physicochemical. The essentials: as §1
Data set [11] is described as follows: Stability in phosphate buffer at pH 4.0 assessed as half life. The format is physicochemical. In a few lines:
as §1

Data set [12] can be described thus: Stability in PBS at pH 7.4 assessed as half life. In kind it is physicochemical. The essentials:
as §1

The structures appear in SMILES notation. Converted amounts (≈) assume the structure as drawn.

Usually half-life stands for the time in which the quantity being followed falls by half. The term CC50 denotes the concentration that lowers cell viability or growth by half. Take `NC(N)=NC(=O)NC[C@H](O)CO`: the half-life is 19.6 days in data set [1] and 16.1 days in data set [2]. In addition, in data set [3], the CC50 was greater than 100 µg/mL. In [3], the MCC is greater than 100 µg/mL.

Usually EC50 stands for the concentration at which the effect is half-maximal. A low value points to an effect from little substance. Regarding `CCCCCCCCCCCCCCCCCCOP1(=O)CO[C@@H](Cn2cnc(N)nc2=O)CO1` (stereo not given in full), the EC50 in [4] was no more than 0.00014 µg/mL; in data set [5], 0.008 µg/mL (≈ 0.0155 µM); in data set [6], no more than 0.00014 µg/mL; in [7], 0.003 µg/mL (≈ 0.00583 µM); in [8] it was 0.037 µg/mL (≈ 0.0719 µM).

Consider `NC(N)=NC(=O)NC[C@@H](COC=O)OCP(=O)(O)O`, for which the half-life in data set [1] is 4.98 days; in data set [2], 4.75 days. In data set [3], this compound returned a CC50 greater than 100 µg/mL. In data set [3], the MCC is greater than 100 µg/mL.

`Nc1ncn(C[C@H](O)CO)c(=O)n1`: the half-life in data set [9] is 10.3 days; in [10] it was 15.8 days; in data set [11], 17.8 days; in [12], 19.6 days.

Take `NC(N)=NC(=O)NC[C@H]1COP(=O)(O)CO1`: the half-life in data set [1] is 29.7 days. Also, in [2], the half-life was 14.7 days. Moreover, in [3], the CC50 was greater than 100 µg/mL and the MCC is greater than 100 µg/mL.

As to `NC(N)=NC(=O)NCCOCP(=O)(O)O`, the half-life in data set [1] was 39.3 days. Further, the half-life in data set [2] was 26.2 days. In data set [3], the CC50 was greater than 100 µg/mL and the MCC is greater than 100 µg/mL.

These data come from ChEMBL document CHEMBL1158161, “Study of chemical stability of antivirally active 5-azacytosine acyclic nucleoside phosphonates using NMR spectroscopy” (Bioorg Med Chem, 2008).
